Test results from ChEMBL document CHEMBL1140517, “Synthesis, antifungal and antimycobacterial activities of new bis-imidazole derivatives, and prediction of their binding to P450(14DM) by molecular docking and MM/PBSA method” (2007).
≈ marks a conversion by molar mass, not a printed value.

Experiments:
Type in all cases: functional
Candida albicans [1] = experiment: Antimicrobial activity against Candida albicans 3038 after 24 hrs
How it was run: (§1)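 Broth MIC against clinical Candida isolates (C. albicans 3038 and C. glabrata 123). Compounds were taken from 4 mg/mL DMSO stock solutions (stock, not final concentration). Miconazole and amphotericin B served as reference compounds. Each MIC was determined twice in duplicate experiments and read after 24 h and 48 h of incubation.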

Candida albicans [2] = experiment: Antimicrobial activity against Candida albicans 3038 after 48 hrs; how it was run: as §1
Nakaseomyces glabratus [3] = experiment: Antimicrobial activity against Candida glabrata 123 after 24 hrs; how it was run: as §1
Nakaseomyces glabratus [4] = experiment: Antimicrobial activity against Candida glabrata 123 after 48 hrs; how it was run: as §1
[5] = test system: Mycobacterium tuberculosis; experiment: Antimicrobial activity against Mycobacterium tuberculosis H37Rv after 24 hrs
[6] = test system: Mycobacterium tuberculosis; experiment: Antimicrobial activity against Mycobacterium tuberculosis H37Rv assessed per disk after 24 hrs

| SMILES | MIC (Candida albicans [1]) | MIC (Candida albicans [2]) | MIC (Nakaseomyces glabratus [3]) | MIC (Nakaseomyces glabratus [4]) | MIC [5] | MIC [6] |
| --- | --- | --- | --- | --- | --- | --- |
| O=C(c1cccs1)C(Cn1ccnc1)Cn1ccnc1 | 128 mg/L (≈ 447 µM) | 128 mg/L (≈ 447 µM) | 128 mg/L (≈ 447 µM) | 128 mg/L (≈ 447 µM) | 16 mg/L (≈ 55.9 µM) | – |
| O=C(c1ccc(Cl)cc1)C(Cn1ccnc1)Cn1ccnc1 | 16 mg/L (≈ 50.8 µM) | 32 mg/L (≈ 102 µM) | 32 mg/L (≈ 102 µM) | 64 mg/L (≈ 203 µM) | 16 mg/L (≈ 50.8 µM) | – |
| COc1ccc(C(O)C(Cn2ccnc2)Cn2ccnc2)cc1 (stereo not drawn) | 128 mg/L (≈ 410 µM) | > 128 mg/L | 128 mg/L (≈ 410 µM) | > 128 mg/L | 64 mg/L (≈ 205 µM) | – |
| OC(c1ccc(Br)cc1)C(Cn1ccnc1)Cn1ccnc1 (stereo not drawn) | 128 mg/L (≈ 354 µM) | > 128 mg/L | 128 mg/L (≈ 354 µM) | – | 8 mg/L (≈ 22.1 µM) | – |
| O=C(c1ccc([N+](=O)[O-])cc1)C(Cn1ccnc1)Cn1ccnc1 | 128 mg/L (≈ 393 µM) | > 128 mg/L | 128 mg/L (≈ 393 µM) | > 128 mg/L | 64 mg/L (≈ 197 µM) | – |
| O=C(c1ccc(-c2ccccc2)cc1)C(Cn1ccnc1)Cn1ccnc1 | 2 mg/L (≈ 5.61 µM) | 4 mg/L (≈ 11.2 µM) | 4 mg/L (≈ 11.2 µM) | 8 mg/L (≈ 22.4 µM) | 8 mg/L (≈ 22.4 µM) | – |
| Clc1ccc(COC(Cn2ccnc2)c2ccc(Cl)cc2Cl)c(Cl)c1 (stereo not drawn) [MICONAZOLE] | 2.5 mg/L (≈ 6.01 µM) | 5 mg/L (≈ 12 µM) | 1.25 mg/L (≈ 3 µM) | 2.5 mg/L (≈ 6.01 µM) | – | – |
| Cc1ccc(C(=O)C(Cn2ccnc2)Cn2ccnc2)cc1 | 64 mg/L (≈ 217 µM) | 128 mg/L (≈ 435 µM) | 128 mg/L (≈ 435 µM) | 128 mg/L (≈ 435 µM) | 8 mg/L (≈ 27.2 µM) | – |
| C[C@@H]1[C@H](O)[C@@H](C)/C=C/C=C/C=C/C=C/C=C/C=C/C=C/[C@H](O[C@@H]2O[C@H](C)[C@@H](O)[C@H](N)[C@@H]2O)C[C@@H]2O[C@](O)(C[C@@H](O)C[C@@H](O)[C@H](O)CC[C@@H](O)C[C@@H](O)CC(=O)O[C@H]1C)C[C@H](O)[C@H]2C(=O)O [AMPHOTERICIN B] | 1 mg/L (≈ 1.08 µM) | 2 mg/L (≈ 2.16 µM) | 0.5 mg/L (≈ 0.541 µM) | 2 mg/L (≈ 2.16 µM) | – | – |
| O=C(c1ccccc1)C(Cn1ccnc1)Cn1ccnc1 | 64 mg/L (≈ 228 µM) | 64 mg/L (≈ 228 µM) | 128 mg/L (≈ 457 µM) | 128 mg/L (≈ 457 µM) | 16 mg/L (≈ 57.1 µM) | – |
| O=C(c1ccc(Br)cc1)C(Cn1ccnc1)Cn1ccnc1 | 16 mg/L (≈ 44.5 µM) | 32 mg/L (≈ 89.1 µM) | 32 mg/L (≈ 89.1 µM) | 64 mg/L (≈ 178 µM) | 16 mg/L (≈ 44.5 µM) | – |
| O=C(c1ccc(Cl)s1)C(Cn1ccnc1)Cn1ccnc1 | 64 mg/L (≈ 199 µM) | 64 mg/L (≈ 199 µM) | 64 mg/L (≈ 199 µM) | 128 mg/L (≈ 399 µM) | 16 mg/L (≈ 49.9 µM) | – |
| O=C(c1ccc(F)cc1)C(Cn1ccnc1)Cn1ccnc1 | 64 mg/L (≈ 215 µM) | 128 mg/L (≈ 429 µM) | 128 mg/L (≈ 429 µM) | 128 mg/L (≈ 429 µM) | 16 mg/L (≈ 53.6 µM) | – |
| O=C(c1ccc(Br)s1)C(Cn1ccnc1)Cn1ccnc1 | 64 mg/L (≈ 175 µM) | 64 mg/L (≈ 175 µM) | 64 mg/L (≈ 175 µM) | 128 mg/L (≈ 350 µM) | 16 mg/L (≈ 43.8 µM) | – |
| COc1ccc(C(=O)C(Cn2ccnc2)Cn2ccnc2)cc1 | 64 mg/L (≈ 206 µM) | 128 mg/L (≈ 412 µM) | 128 mg/L (≈ 412 µM) | 128 mg/L (≈ 412 µM) | 16 mg/L (≈ 51.6 µM) | – |
| CO[C@H]1/C=C/O[C@@]2(C)Oc3c(C)c(O)c4c(O)c(c(/C=N/N5CCN(C)CC5)c(O)c4c3C2=O)NC(=O)/C(C)=C\C=C\[C@H](C)[C@H](O)[C@@H](C)[C@@H](O)[C@@H](C)[C@H](OC(C)=O)[C@@H]1C [RIFAMPIN] | – | – | – | – | – | 1 mg |
